Data: ChEMBL document CHEMBL4819122, “Novel 4-(piperazin-1-yl)quinolin-2(1H)-one bearing thiazoles with antiproliferative activity through VEGFR-2-TK inhibition” (Bioorg Med Chem, 2021)
Calls of active or inactive are those of the source. No cut-off for these calls is given here.

Key:
[1] = system: OVCAR-8; experiment: Cytotoxicity against human OVCAR-8 assessed as growth inhibition at 10 uM by NCI protocol relative to control; assay type: functional; conditions: read-out: GI
Procedure, shortened: (§1)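 Run by NCI as a single-dose screen at 10 μM across the sixty-cell-line panel, which covers nine human tumour tissue types. The read-out is percent growth inhibition of treated cells relative to untreated cells.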

[2] = system: CAKI-1; experiment: Cytotoxicity against human Caki1 assessed as growth inhibition at 10 uM by NCI protocol relative to control; assay type: functional; conditions: read-out: GI; procedure, shortened: as §1
[3] = system: UACC-62; experiment: Cytotoxicity against human UACC-62 assessed as growth inhibition at 10 uM by NCI protocol relative to control; assay type: functional; conditions: read-out: GI
Procedure, shortened: (§2)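 Run by the NCI under its standard protocol: one dose of 10 μM against a sixty-line panel from nine human tumour tissues. Result given as percent growth inhibition of treated cells relative to untreated cells.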

[4] = system: U-251; experiment: Cytotoxicity against human U251 assessed as growth inhibition at 10 uM by NCI protocol relative to control; assay type: functional; conditions: read-out: GI; procedure, shortened: as §2
[5] = system: OVCAR-4; experiment: Cytotoxicity against human OVCAR-4 assessed as growth inhibition at 10 uM by NCI protocol relative to control; assay type: functional; conditions: read-out: GI; procedure, shortened: as §1
[6] = system: M14; experiment: Cytotoxicity against human M14 assessed as growth inhibition at 10 uM by NCI protocol relative to control; assay type: functional; conditions: read-out: GI; procedure, shortened: as §1
[7] = system: HCC 2998; experiment: Cytotoxicity against human HCC-2998 assessed as growth inhibition at 10 uM by NCI protocol relative to control; assay type: functional; conditions: read-out: GI; procedure, shortened: as §1
[8] = system: SK-MEL-28; experiment: Cytotoxicity against human SK-MEL-28 assessed as growth inhibition at 10 uM by NCI protocol relative to control; assay type: functional; conditions: read-out: GI; procedure, shortened: as §1
[9] = system: 786-0; experiment: Cytotoxicity against human 786-0 assessed as growth inhibition at 10 uM by NCI protocol relative to control; assay type: functional; conditions: read-out: GI; procedure, shortened: as §1
[10] = system: NCI/ADR-RES; experiment: Cytotoxicity against human NCl/ADR-RES assessed as growth inhibition at 10 uM by NCI protocol relative to control; assay type: functional; conditions: read-out: GI; procedure, shortened: as §1
[11] = system: MDA-MB-435; experiment: Cytotoxicity against human MDA-MB-435 assessed as growth inhibition at 10 uM by NCI protocol relative to control; assay type: functional, cell-based; procedure, shortened: as §1
[12] = system: SF-295; experiment: Cytotoxicity against human SF-295 assessed as growth inhibition at 10 uM by NCI protocol relative to control; assay type: functional; conditions: read-out: GI; procedure, shortened: as §1
[13] = system: OVCAR-3; experiment: Cytotoxicity against human OVCAR-3 assessed as growth inhibition at 10 uM by NCI protocol relative to control; assay type: functional; conditions: read-out: GI; procedure, shortened: as §1
[14] = system: HL-60; experiment: Cytotoxicity against human HL60 assessed as growth inhibition at 10 uM by NCI protocol relative to control; assay type: functional; conditions: read-out: GI; procedure, shortened: as §1
[15] = system: NCI-H460; experiment: Cytotoxicity against human NCI-H460 assessed as growth inhibition at 10 uM by NCI protocol relative to control; assay type: functional; conditions: read-out: GI; procedure, shortened: as §1
[16] = system: HCT-116; experiment: Cytotoxicity against human HCT-116 assessed as growth inhibition at 10 uM by NCI protocol relative to control; assay type: functional; conditions: read-out: GI; procedure, shortened: as §1
[17] = system: BT-549; experiment: Cytotoxicity against human BT-549 assessed as growth inhibition at 10 uM by NCI protocol relative to control; assay type: functional; conditions: read-out: GI; procedure, shortened: as §1
[18] = system: SW-620; experiment: Cytotoxicity against human SW-620 assessed as growth inhibition at 10 uM by NCI protocol relative to control; assay type: functional; conditions: read-out: GI; procedure, shortened: as §2
[19] = system: ACHN; experiment: Cytotoxicity against human ACHN assessed as growth inhibition at 10 uM by NCI protocol relative to control; assay type: functional; conditions: read-out: GI; procedure, shortened: as §1
[20] = system: NCI-H522; experiment: Cytotoxicity against human NCI-H522 assessed as growth inhibition at 10 uM by NCI protocol relative to control; assay type: functional; conditions: read-out: GI; procedure, shortened: as §1
[21] = system: NCI-H226; experiment: Cytotoxicity against human NCI-H226 assessed as growth inhibition at 10 uM by NCI protocol relative to control; assay type: functional; conditions: read-out: GI; procedure, shortened: as §1
[22] = system: PC-3; experiment: Cytotoxicity against human PC3 assessed as growth inhibition at 10 uM by NCI protocol relative to control; assay type: functional; conditions: read-out: GI; procedure, shortened: as §1
[23] = system: SR; experiment: Cytotoxicity against human SR assessed as growth inhibition at 10 uM by NCI protocol relative to control; assay type: functional; conditions: read-out: GI; procedure, shortened: as §2
[24] = system: SF-539; experiment: Cytotoxicity against human […] assessed as growth inhibition at 10 uM by NCI protocol relative to control; assay type: functional; conditions: read-out: GI; procedure, shortened: as §1
[25] = system: SNB-75; experiment: Cytotoxicity against human SNB-75 assessed as growth inhibition at 10 uM by NCI protocol relative to control; assay type: functional; conditions: read-out: GI; procedure, shortened: as §2
[26] = system: Hs-578T; experiment: Cytotoxicity against human HS 578T assessed as growth inhibition at 10 uM by NCI protocol relative to control; assay type: functional; conditions: read-out: GI; procedure, shortened: as §1
[27] = system: NCI-H322M; experiment: Cytotoxicity against human NCI-H322M assessed as growth inhibition at 10 uM by NCI protocol relative to control; assay type: functional; conditions: read-out: GI; procedure, shortened: as §1
[28] = system: CCRF-CEM; experiment: Cytotoxicity against human CCRF-CEM assessed as growth inhibition at 10 uM by NCI protocol relative to control; assay type: functional; conditions: read-out: GI; procedure, shortened: as §1
[29] = system: HT-29; experiment: Cytotoxicity against human HT29 assessed as growth inhibition at 10 uM by NCI protocol relative to control; assay type: functional; conditions: read-out: GI; procedure, shortened: as §1
[30] = system: A549; experiment: Cytotoxicity against human A549 assessed as growth inhibition at 10 uM by NCI protocol relative to control; assay type: functional; conditions: read-out: GI; procedure, shortened: as §1
[31] = system: MOLT-4; experiment: Cytotoxicity against human MOLT-4 assessed as growth inhibition at 10 uM by NCI protocol relative to control; assay type: functional; conditions: read-out: GI; procedure, shortened: as §1
[32] = system: EKVX; experiment: Cytotoxicity against human EKVX assessed as growth inhibition at 10 uM by NCI protocol relative to control; assay type: functional; conditions: read-out: GI; procedure, shortened: as §1
[33] = system: K562; experiment: Cytotoxicity against human K-562 assessed as growth inhibition at 10 uM by NCI protocol relative to control; assay type: functional; conditions: read-out: GI; procedure, shortened: as §1
[34] = system: UACC-257; experiment: Cytotoxicity against human UACC-257 assessed as growth inhibition at 10 uM by NCI protocol relative to control; assay type: functional; conditions: read-out: GI; procedure, shortened: as §2
[35] = system: IGROV-1; experiment: Cytotoxicity against human IGROVI assessed as growth inhibition at 10 uM by NCI protocol relative to control; assay type: functional; conditions: read-out: GI; procedure, shortened: as §1
[36] = system: KM12; experiment: Cytotoxicity against human KM12 assessed as growth inhibition at 10 uM by NCI protocol relative to control; assay type: functional; conditions: read-out: GI; procedure, shortened: as §1
[37] = system: NCI-H23; experiment: Cytotoxicity against human NCI-H23 assessed as growth inhibition at 10 uM by NCI protocol relative to control; assay type: functional; conditions: read-out: GI; procedure, shortened: as §1
[38] = system: HCT-15; experiment: Cytotoxicity against human HCT-15 assessed as growth inhibition at 10 uM by NCI protocol relative to control; assay type: functional; conditions: read-out: GI; procedure, shortened: as §1
[39] = system: DU-145; experiment: Cytotoxicity against human DU-145 assessed as growth inhibition at 10 uM by NCI protocol relative to control; assay type: functional; conditions: read-out: GI; procedure, shortened: as §1
[40] = system: Malme-3M; experiment: Cytotoxicity against human MALME-3M assessed as growth inhibition at 10 uM by NCI protocol relative to control; assay type: functional; conditions: read-out: GI; procedure, shortened: as §1
[41] = system: MCF7; experiment: Cytotoxicity against human MCF7 assessed as growth inhibition at 10 uM by NCI protocol relative to control; assay type: functional; conditions: read-out: GI; procedure, shortened: as §1
[42] = system: RPMI-8226; experiment: Cytotoxicity against human RPMI-8226 assessed as growth inhibition at 10 uM by NCI protocol relative to control; assay type: functional; conditions: read-out: GI; procedure, shortened: as §1
[43] = system: UO-31; experiment: Cytotoxicity against human UO31 assessed as growth inhibition at 10 uM by NCI protocol relative to control; assay type: functional; conditions: read-out: GI; procedure, shortened: as §2
[44] = system: SK-MEL-5; experiment: Cytotoxicity against human SK-MEL-5 assessed as growth inhibition at 10 uM by NCI protocol relative to control; assay type: functional; conditions: read-out: GI; procedure, shortened: as §1

Compound `O=C(CN1CCN(c2cc(=O)n(-c3ccccc3)c3ccccc23)CC1)Nc1nc(-c2ccccc2)cs1` has an inhibition of growth at 10 µM [1] of 30.2%, an inhibition of growth at 10 µM [2] of 38.6% and an inhibition of growth at 10 µM [3] of 36.1%. For the same compound, the inhibition of growth at 10 µM [4] was 40.8%, the inhibition of growth at 10 µM [5] was 76.7% and the inhibition of growth at 10 µM [6] was 26.6%. The inhibition of growth at 10 µM [7] was 18.2%, the inhibition of growth at 10 µM [8] was 28.8% and the inhibition of growth at 10 µM [9] was 10.7%. For the same compound, the inhibition of growth at 10 µM [10] was 37.3%, the “growth inhibition (GI)” value [11] was “inactive” and the inhibition of growth at 10 µM [12] was 33.3%. For the same compound, the inhibition of growth at 10 µM [13] was 27.5%, the inhibition of growth at 10 µM [14] was 62.9% and the inhibition of growth at 10 µM [15] was 67.8%. For the same compound, the inhibition of growth at 10 µM [16] was 46.6%, the inhibition of growth at 10 µM [17] was 33% and the inhibition of growth at 10 µM [18] was 31.4%. For the same compound, the inhibition of growth at 10 µM [19] was 36.2%, the inhibition of growth at 10 µM [20] was 33.5% and the inhibition of growth at 10 µM [21] was 51.8%. The inhibition of growth at 10 µM [22] was 67.5%, the inhibition of growth at 10 µM [23] was 48.7% and the inhibition of growth at 10 µM [24] was 22.9%. For the same compound, the inhibition of growth at 10 µM [25] was 28.4%, the inhibition of growth at 10 µM [26] was 17.1% and the inhibition of growth at 10 µM [27] was 10.6%. It also gave an inhibition of growth at 10 µM [28] of 60.4%, an inhibition of growth at 10 µM [29] of 27% and an inhibition of growth at 10 µM [30] of 43.8%. For the same compound, the inhibition of growth at 10 µM [31] was 82.2%, the inhibition of growth at 10 µM [32] was 54.5% and the inhibition of growth at 10 µM [33] was 77.6%. The inhibition of growth at 10 µM [34] was 51.5%, the inhibition of growth at 10 µM [35] was 32.5% and the inhibition of growth at 10 µM [36] was 37%. For the same compound, the inhibition of growth at 10 µM [37] was 39.2%, the inhibition of growth at 10 µM [38] was 74.8% and the inhibition of growth at 10 µM [39] was 27.3%. It also gave an inhibition of growth at 10 µM [40] of 30.3%, an inhibition of growth at 10 µM [41] of 72.4% and an inhibition of growth at 10 µM [42] of 53.8%. The inhibition of growth at 10 µM [43] was 58.4% and the inhibition of growth at 10 µM [44] was 94.7%.
